This is an account of results in article PMC9366314 (Acta Pharmaceutica Sinica. B, 2022).

Assay type in all cases: cell-based
Assay [1] concerns 92.1 cells (GNAQ Q209L mutation). The assay is described as follows: Cell proliferation inhibition assay. The settings on record: 72 h, read-out: Antiproliferation (IC50, μmol/L) 92.1. The procedure, abridged:
(§1)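 Uveal melanoma cells were grown in RPMI-1640 with 10% FBS at 37 °C, 5% CO2. They were resuspended at 3 × 10^3 cells/mL, seeded and left overnight. Cells were exposed to a concentration series of test compound for 72 h. CCK-8 was added for 2–4 h and absorbance read at 450 nm. IC50 values were fitted from the curves and reported as mean ± SEM, n = 3.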

For assay [2], the system named is MP41 cells (GNA11 Q209L mutation). The assay is described as follows: Cell proliferation inhibition assay. The note with it: MP41, 72 h, read-out: Antiproliferation (IC50, μmol/L) MP41. The essentials:
as §1

Assay [3] relates to Gαq/11. Kind of assay: IP1 accumulation assay. The note with it: CHO-M1 cells, mean ± SEM (n = 3).

As to `N[C@@H](CCCO)CN1CCn2cc(-c3ccccc3)nc2[C@@H]1CC1CCCCC1` [GQ251], the IC50 in assay [1] is 12.6 ± 0.7 µmol/L; in assay [2], 7.4 ± 0.8 µmol/L. For the same molecule, the “IP1 inhibition at 10 μmol/L” value in assay [3] is on record as 51.2 ± 4.9%.
Taken in the same sequence, the figures for `CC[C@H](C)[C@H](N)C(=O)N1CCn2cc(-c3nccs3)nc2[C@@H]1CC1CCCCC1` [GQ226] were > 40 µmol/L, > 40 µmol/L and 29.5 ± 3.0%.
Taken in the same sequence, the figures for `CC[C@H](C)[C@H](N)C(=O)N1CCn2cc(C3CCCC3)nc2[C@@H]1CC1CCCCC1` [GQ229] were > 40 µmol/L, > 40 µmol/L and 15.8 ± 1.8%.
Taken in the same sequence, the figures for `N[C@@H](Cc1c[nH]cn1)CN1CCn2cc(-c3ccccc3)nc2[C@@H]1CC1CCCCC1` [GQ259] were 10.7 ± 0.8 µmol/L, 5.8 ± 0.6 µmol/L and 36.3 ± 0.9%.
